As a reminder, the IC50 is the midpoint of a concentration-inhibition curve. Usually pKa stands for the pH at which an ionisable group is half protonated. Low values mean a group that gives up its proton readily, high ones a group that holds its proton tightly. By Tmax is commonly meant the time at which the peak concentration occurs. For orientation: AUC(0-inf) means total exposure, with the tail of the curve extrapolated. A lower AUC(0-inf) goes with less exposure. What is called bioavailability is the share of a dose that reaches the circulation, judged against a reference dose that is usually intravenous. A lower bioavailability goes with little systemic uptake. What is called clearance is a measure of how efficiently the substance is removed, as volume per time. Low values mean a low capacity for elimination, high ones a high capacity for elimination. By Cmax is commonly meant the highest concentration seen after dosing.

Consider nine molecules from ChEMBL document CHEMBL1156112, “Discovery of 3-(1H-indol-3-yl)-4-[2-(4-methylpiperazin-1-yl)quinazolin-4-yl]pyrrole-2,5-dione (AEB071), a potent and selective inhibitor of protein kinase C isotypes” (J Med Chem, 2009).

Series [1] deals with Protein kinase C delta type (Homo sapiens, UniProt Q05655). Briefly: Inhibition of PKCdelta by SPA.
The target of series [2] is Protein kinase C theta type (Homo sapiens, UniProt Q04759). Nature of the series: Inhibition of PKCtheta by SPA.
In series [3] the target is Protein kinase C beta type (Homo sapiens, UniProt P05771). Nature of the series: Inhibition of PKCbeta1 by SPA.
For series [4], the target named is Protein kinase C eta type (Homo sapiens, UniProt P24723). Briefly: Inhibition of PKCeta by SPA.
Series [5] deals with Protein kinase C alpha type (Homo sapiens, UniProt P17252). Nature of the series: Inhibition of PKCalpha by SPA.
Series [6] deals with T1, Protein kinase C epsilon type (Homo sapiens, UniProt Q02156).
T1 sequence (Q02156 whole entry): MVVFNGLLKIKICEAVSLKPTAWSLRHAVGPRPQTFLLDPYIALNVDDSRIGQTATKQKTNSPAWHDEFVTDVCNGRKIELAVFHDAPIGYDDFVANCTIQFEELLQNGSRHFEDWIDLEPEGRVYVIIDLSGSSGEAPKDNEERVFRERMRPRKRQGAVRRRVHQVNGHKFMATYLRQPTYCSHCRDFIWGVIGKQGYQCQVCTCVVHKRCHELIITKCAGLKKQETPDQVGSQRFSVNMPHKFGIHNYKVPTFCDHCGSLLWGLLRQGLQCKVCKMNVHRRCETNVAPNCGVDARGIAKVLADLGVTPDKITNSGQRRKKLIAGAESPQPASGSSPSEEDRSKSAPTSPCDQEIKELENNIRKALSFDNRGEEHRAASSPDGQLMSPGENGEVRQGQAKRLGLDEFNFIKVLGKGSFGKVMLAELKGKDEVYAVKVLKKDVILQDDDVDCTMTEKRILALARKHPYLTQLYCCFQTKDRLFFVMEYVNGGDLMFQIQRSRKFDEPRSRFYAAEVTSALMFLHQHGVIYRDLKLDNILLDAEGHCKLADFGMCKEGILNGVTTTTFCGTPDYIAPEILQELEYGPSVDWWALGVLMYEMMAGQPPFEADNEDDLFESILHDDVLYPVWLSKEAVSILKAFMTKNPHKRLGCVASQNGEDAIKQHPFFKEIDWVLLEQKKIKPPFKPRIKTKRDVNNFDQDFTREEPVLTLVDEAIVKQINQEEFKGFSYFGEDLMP
Briefly: Inhibition of PKCepsilon by SPA.

The nature of the next series: cells. The settings on record: Homo sapiens, Jurkat.
Series [7] is described as follows: Dissociation constant, pKa of the compound. It is filed as physicochemical.
The nature of series [8]: Tmax in Lewis rat at 20 mg/kg, po. It is filed as ADME, organism-based. Also noted: dose 20 mg/kg, route oral. The settings on record: in vivo. Put shortly: (§1)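 Rats dosed either 5 mg/kg iv in 75% saline (0.9%)-25% PEG400 or 20 mg/kg po in 75% water-25% PEG400. OFA or Lewis rats were used depending on the compound. Values are averages of three animals. AUC is extrapolated to infinity. Oral bioavailability (F) comes from the po and iv exposures.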

The nature of series [9]: AUC (0 to infinity) in Lewis rat at 20 mg/kg, po. It is filed as ADME, organism-based. More on the design: time infinity, dose 20 mg/kg, route oral. The settings on record: plasma. Put shortly:
as §1

A short description of series [10]: Oral bioavailability in Lewis rat at 20 mg/kg, po. It counts as ADME, organism-based. The settings on record: in vivo. The procedure, abridged:
as §1

Series [11] in a line: Clearance in Lewis rat at 5 mg/kg, iv. It counts as ADME, organism-based. Also noted: dose 5 mg/kg, route intravenous. The settings on record: in vivo. Put shortly:
as §1

A short description of series [12]: AUC (0 to infinity) in Lewis rat at 5 mg/kg, iv. Also noted: time infinity, dose 5 mg/kg, route intravenous. The settings on record: plasma. It is filed as ADME, organism-based. The procedure, abridged: as §1
Series [13] is described as follows: Elimination half life in Lewis rat at 5 mg/kg, iv. The settings on record: in vivo, read-out: beta t1/2 (converted). It is filed as ADME, organism-based. More on the design: dose 5 mg/kg, route intravenous. Put shortly: as §1
Series [14] is described as follows: Volume of distribution at steady state in Lewis rat at 5 mg/kg, iv. It is filed as ADME, organism-based. More on the design: dose 5 mg/kg, route intravenous. The settings on record: in vivo, read-out: Vdss. Put shortly: as §1
The nature of series [15]: Cmax in Lewis rat at 20 mg/kg, po. It counts as ADME, organism-based. More on the design: dose 20 mg/kg, route oral. The settings on record: in vivo. The procedure, abridged: as §1
Series [16] in a line: AUC (0 to infinity) in OFA rat at 5 mg/kg, iv. It is filed as ADME, organism-based. More on the design: time infinity, dose 5 mg/kg, route intravenous. The settings on record: plasma. Put shortly: as §1
Series [17] in a line: Cmax in OFA rat at 20 mg/kg, po. It is filed as ADME, organism-based. Also noted: dose 20 mg/kg, route oral. The settings on record: in vivo. Put shortly: as §1
Series [18] can be described thus: Tmax in OFA rat at 20 mg/kg, po. It is filed as ADME, organism-based. More on the design: dose 20 mg/kg, route oral. The settings on record: in vivo. Put shortly: as §1
Series [19] in a line: Oral bioavailability in OFA rat at 20 mg/kg, po. It is filed as ADME, organism-based. The settings on record: in vivo. The procedure, abridged: as §1
Series [20] is described as follows: AUC (0 to infinity) in OFA rat at 20 mg/kg, po. More on the design: dose 20 mg/kg, route oral, time infinity. It is filed as ADME, organism-based. The settings on record: plasma. The procedure, abridged: as §1
Series [21] can be described thus: Elimination half life in OFA rat at 5 mg/kg, iv. It counts as ADME, organism-based. Also noted: dose 5 mg/kg, route intravenous. The settings on record: in vivo, read-out: beta t1/2 (converted). Put shortly: as §1
Series [22] can be described thus: Clearance in OFA rat at 5 mg/kg, iv. It is filed as ADME, organism-based. Also noted: dose 5 mg/kg, route intravenous. The settings on record: in vivo. Put shortly:
as §1

Series [23] can be described thus: Volume of distribution at steady state in OFA rat at 5 mg/kg, iv. It is filed as ADME, organism-based. Also noted: dose 5 mg/kg, route intravenous. The settings on record: in vivo, read-out: Vdss. Put shortly:
as §1

Where only a bound is given, the exact number is not on record here.

Protein kinase C eta type, sequence (P24723 whole entry): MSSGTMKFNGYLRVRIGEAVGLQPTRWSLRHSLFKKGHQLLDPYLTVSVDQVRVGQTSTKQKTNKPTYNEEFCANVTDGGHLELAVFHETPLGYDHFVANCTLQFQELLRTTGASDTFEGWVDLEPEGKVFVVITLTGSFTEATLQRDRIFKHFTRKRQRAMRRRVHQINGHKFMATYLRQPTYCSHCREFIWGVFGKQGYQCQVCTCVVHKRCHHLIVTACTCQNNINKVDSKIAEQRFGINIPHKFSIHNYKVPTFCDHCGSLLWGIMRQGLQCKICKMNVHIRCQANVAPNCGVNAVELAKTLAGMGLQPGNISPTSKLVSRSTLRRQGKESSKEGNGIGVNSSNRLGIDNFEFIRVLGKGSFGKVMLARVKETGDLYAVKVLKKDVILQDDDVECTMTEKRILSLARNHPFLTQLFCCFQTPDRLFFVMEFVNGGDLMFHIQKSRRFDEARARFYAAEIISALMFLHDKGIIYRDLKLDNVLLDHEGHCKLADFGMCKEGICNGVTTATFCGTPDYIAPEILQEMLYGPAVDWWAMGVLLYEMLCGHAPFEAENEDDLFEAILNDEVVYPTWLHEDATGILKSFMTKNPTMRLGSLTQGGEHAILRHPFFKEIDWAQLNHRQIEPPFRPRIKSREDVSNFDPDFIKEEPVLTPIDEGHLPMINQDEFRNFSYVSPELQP
Protein kinase C delta type, sequence (Q05655 whole entry): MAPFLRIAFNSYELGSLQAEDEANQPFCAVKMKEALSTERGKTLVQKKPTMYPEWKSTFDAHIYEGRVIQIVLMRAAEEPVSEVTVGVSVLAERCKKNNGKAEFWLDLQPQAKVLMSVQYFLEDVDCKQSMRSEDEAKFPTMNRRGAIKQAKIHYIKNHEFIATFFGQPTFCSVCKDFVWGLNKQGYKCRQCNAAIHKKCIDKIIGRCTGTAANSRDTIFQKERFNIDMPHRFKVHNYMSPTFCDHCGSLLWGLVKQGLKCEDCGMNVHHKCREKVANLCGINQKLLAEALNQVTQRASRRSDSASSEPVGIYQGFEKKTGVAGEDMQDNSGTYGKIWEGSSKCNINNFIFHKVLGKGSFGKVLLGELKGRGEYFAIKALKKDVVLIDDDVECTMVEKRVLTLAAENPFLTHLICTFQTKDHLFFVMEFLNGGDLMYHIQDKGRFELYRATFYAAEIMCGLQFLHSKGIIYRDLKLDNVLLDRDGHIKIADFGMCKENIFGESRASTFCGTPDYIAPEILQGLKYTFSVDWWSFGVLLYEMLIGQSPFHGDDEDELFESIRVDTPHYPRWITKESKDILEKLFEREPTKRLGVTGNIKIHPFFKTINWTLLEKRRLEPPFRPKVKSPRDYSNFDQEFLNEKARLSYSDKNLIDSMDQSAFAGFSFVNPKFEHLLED
Protein kinase C beta type, sequence (P05771 whole entry): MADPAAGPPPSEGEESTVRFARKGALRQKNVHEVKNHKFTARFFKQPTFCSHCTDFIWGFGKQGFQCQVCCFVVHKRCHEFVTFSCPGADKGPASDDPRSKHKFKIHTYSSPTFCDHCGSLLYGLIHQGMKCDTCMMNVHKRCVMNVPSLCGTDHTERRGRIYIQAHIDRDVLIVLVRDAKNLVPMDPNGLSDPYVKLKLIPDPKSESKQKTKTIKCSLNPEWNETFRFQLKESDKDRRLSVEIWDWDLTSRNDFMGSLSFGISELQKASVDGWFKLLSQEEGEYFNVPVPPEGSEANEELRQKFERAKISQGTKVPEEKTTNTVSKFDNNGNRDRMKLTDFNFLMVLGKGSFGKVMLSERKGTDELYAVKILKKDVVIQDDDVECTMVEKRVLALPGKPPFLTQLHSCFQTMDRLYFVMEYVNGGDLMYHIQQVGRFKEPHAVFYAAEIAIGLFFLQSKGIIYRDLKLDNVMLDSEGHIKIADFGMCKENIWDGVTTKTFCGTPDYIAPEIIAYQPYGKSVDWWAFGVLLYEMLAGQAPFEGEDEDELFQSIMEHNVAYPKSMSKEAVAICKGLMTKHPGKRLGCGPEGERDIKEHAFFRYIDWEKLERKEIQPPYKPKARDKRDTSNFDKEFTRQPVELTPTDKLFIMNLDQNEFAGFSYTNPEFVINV
Protein kinase C theta type, sequence (Q04759 whole entry): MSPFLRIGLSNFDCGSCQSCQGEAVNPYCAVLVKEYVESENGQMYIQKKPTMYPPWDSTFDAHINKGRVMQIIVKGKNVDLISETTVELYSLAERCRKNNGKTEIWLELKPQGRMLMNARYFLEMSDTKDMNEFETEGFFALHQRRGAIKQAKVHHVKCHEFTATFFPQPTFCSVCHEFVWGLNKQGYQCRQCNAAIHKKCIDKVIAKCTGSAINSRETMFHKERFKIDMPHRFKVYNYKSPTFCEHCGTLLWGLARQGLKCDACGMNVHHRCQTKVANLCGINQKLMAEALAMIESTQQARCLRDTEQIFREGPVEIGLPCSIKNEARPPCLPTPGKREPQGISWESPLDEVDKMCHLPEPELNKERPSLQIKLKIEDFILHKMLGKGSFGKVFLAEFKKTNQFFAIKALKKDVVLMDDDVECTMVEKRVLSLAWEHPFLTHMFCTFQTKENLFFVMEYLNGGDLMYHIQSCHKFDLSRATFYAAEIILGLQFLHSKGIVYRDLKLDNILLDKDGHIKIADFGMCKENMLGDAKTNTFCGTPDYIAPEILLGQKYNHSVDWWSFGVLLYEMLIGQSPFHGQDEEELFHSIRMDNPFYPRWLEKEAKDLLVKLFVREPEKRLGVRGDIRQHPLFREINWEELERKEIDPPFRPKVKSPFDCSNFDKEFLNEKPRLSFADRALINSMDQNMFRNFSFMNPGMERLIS

`CN(C)CCCn1cc(C2=C(c3cccc4ccccc34)C(=O)NC2=O)c2ccccc21`: the IC50 in series [1] is 207 nM; in series [2] it was 165 nM; in series [3], 60 nM; in series [4], 349 nM; in series [5] it was 98 nM; in series [6] it was over 315 nM.
With `CN(C)CCCn1cc(C2=C(c3csc4ccccc34)C(=O)NC2=O)c2ccccc21`, the IC50 in series [1] is 183 nM; in series [2], 255 nM; in series [3], 47 nM; in series [4], 293 nM; in [5] it was 73 nM; in series [6], 285 nM.
With `CN(C)CCOc1cccc(C2=C(c3c[nH]c4ccccc34)C(=O)NC2=O)c1`, the IC50 in [1] is 47 nM; in series [2], 52 nM; in [3] it was 58 nM; in series [4], 47 nM; in series [5], 15 nM; in “cells”, 668 nM. Moreover, the IC50 in [6] stood at 29 nM.
For `CN(C)CCCn1cc(C2=C(c3c[nH]c4ccccc34)C(=O)NC2=O)c2ccccc21` [GF-109203], the IC50 worked out at 8.7 nM in series [1]; 6.7 nM in series [2]; 1.6 nM in [3]; 10 nM in [4]; 2.3 nM in series [5]; 6.6 nM in [6].
In the case of `CN1CCN(c2cccc(C3=C(c4c[nH]c5ccccc45)C(=O)NC3=O)c2)CC1`, the IC50 was 97 nM in series [1]; 76 nM in [2]; 36 nM in [3]; 36 nM in [4]; 7.1 nM in [5]; 277 nM in “cells”. In [6], this molecule registered an IC50 of 59 nM. Besides, the pKa in series [7] turned out to be 7.5.
For the molecule `O=C1NC(=O)C(c2c[nH]c3ccccc23)=C1c1nc(N2CCOCC2)nc2ccccc12`, the IC50 was 794 nM in series [1]; 1380 nM in [2]; 1270 nM in [3]; 2540 nM in series [4]; 1500 nM in series [5]; over 3700 nM in the series “cells”. 1820 nM corresponded to half-maximal inhibition in series [6] (IC50).
For the molecule `CN(C)CCCn1cc(C2=C(c3n[nH]c4ccccc34)C(=O)NC2=O)c2ccccc21`, the IC50 in series [1], in series [2], in [3], in [4], in [5] and in series [6] was over 315 nM throughout.
In the case of `CN1CCN(c2cc(C3=C(c4c[nH]c5ccccc45)C(=O)NC3=O)c3ccccc3c2)CC1`, the Tmax in [8] was determined as 2 h. In addition, the IC50 in series [1] was found to be 7.3 nM; in series [2], 4.8 nM; in series [3] it was 1.8 nM; in series [4], 25 nM; in series [5], 0.9 nM; in “cells”, 50 nM. In addition, in series [6], half-maximal inhibition (IC50) was put at 19 nM. Besides, the AUC(0-inf) turned out to be 1990 ng·h/mL in series [9] and 4320 ng·h/mL in series [12]. Further, the bioavailability in series [10] was 12%. Besides, the clearance in series [11] was 19.3 mL/min/kg. In addition, in series [13], the half-life is 4.5 h. Further, the Vd in series [14] was determined as 12 L/kg. In addition, in [15], the Cmax was found to be 242 ng/mL.
Regarding `CN(C)CCOc1cc(C2=C(c3c[nH]c4ccccc34)C(=O)NC2=O)c2ccccc2c1`, the figures for the AUC(0-inf) in series [16] and in [20] were 2690 ng·h/mL and 154 ng·h/mL, respectively. Moreover, in series [17], the peak level (Cmax) was 16.2 ng/mL. In series [18], the Tmax is 0.5 h. The molecule further yielded a bioavailability in series [19] of 1%. The IC50 came out at 4.4 nM in [1]; 3.3 nM in [2]; 2.1 nM in series [3]; 11 nM in [4]; 2.2 nM in [5]; 69 nM in “cells”. Moreover, the IC50 in series [6] amounted to 5.5 nM. Besides, the half-life in [21] is 20.6 h. In series [22], this molecule gave a clearance of 30.9 mL/min/kg. The Vd in series [23] is 48.2 L/kg.
